pIC50: −log10 of the molar value. In brackets after ≈: the same amount, converted by molar mass. Values belong to the compound of their own block, whether it stands above or below them.
How the values were obtained:
[1] = molecular target: Signal peptidase I (Escherichia coli K-12) (UniProt P00803); experiment: Inhibition of full length Escherichia coli His6-tagged LepB expressed in Escherichia coli C43(DE3) at 100 uM using dabcyl-VEVGGTATAGAFSRPGLE-(EDANS) as substrate preincubated for 10 mins followed by substrate addition measured for 2 hrs by FRET assay relative to control
Chain of Signal peptidase I (Escherichia coli K-12) (P00803 whole entry): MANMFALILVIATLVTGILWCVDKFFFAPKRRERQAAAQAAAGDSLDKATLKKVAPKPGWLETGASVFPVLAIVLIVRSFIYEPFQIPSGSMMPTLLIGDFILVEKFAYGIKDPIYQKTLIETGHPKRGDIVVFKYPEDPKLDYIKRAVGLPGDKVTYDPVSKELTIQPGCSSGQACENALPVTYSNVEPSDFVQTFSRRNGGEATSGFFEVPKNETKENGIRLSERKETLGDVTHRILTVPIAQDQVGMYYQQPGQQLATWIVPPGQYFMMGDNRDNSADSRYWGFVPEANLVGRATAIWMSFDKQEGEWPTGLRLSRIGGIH
Outline: (§1)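 Enzyme came from the membrane fraction, extracted with 1% reduced Triton X-100 and purified by metal-chelation chromatography in 0.5% detergent. FRET pair was dabcyl acceptor and EDANS donor. EcLepB (final about 50 nM) was pre-incubated with compound 10 min at 22 °C. Reaction was then run with 8 µM substrate, following the linear fluorescence increase at 22 °C for 2 h.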

Signal peptidase I = Signal peptidase I (Escherichia coli K-12, UniProt P00803); experiment: Inhibition of full length Escherichia coli His6-tagged LepB expressed in Escherichia coli C43(DE3) using dabcyl-VEVGGTATAGAFSRPGLE-(EDANS) as substrate preincubated for 10 mins followed by substrate addition measured for 2 hrs by FRET assay
Chain of Signal peptidase I (P00803 whole entry): as above
Outline: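 Enzyme extracted from the membrane fraction with 1% reduced Triton X-100 and purified by metal-chelation chromatography in 0.5% detergent. Enzyme (final ~50 nM) was pre-incubated with compound for 10 min at 22 °C. The linear rise in EDANS donor fluorescence (dabcyl acceptor) was then followed at 22 °C for 2 h. IC50 came from non-linear regression of sigmoidal rate-versus-concentration curves.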

[2] = molecular target: Signal peptidase I (Escherichia coli K-12) (UniProt P00803); experiment: (§2) Inhibition of full length Escherichia coli His6-tagged LepB expressed in Escherichia coli C43(DE3) assessed as residual activity at 2.5 uM using dabcyl-VEVGGTATAGAFSRPGLE-(EDANS) as substrate preincubated for 10 mins followed by substrate addition measured for 2 hrs by FRET assay relative to control; outline: as §1
[3] = molecular target: Signal peptidase I (Escherichia coli K-12) (UniProt P00803); experiment: Inhibition of full length Escherichia coli His6-tagged LepB expressed in Escherichia coli C43(DE3) assessed as residual activity at 5 uM using dabcyl-VEVGGTATAGAFSRPGLE-(EDANS) as substrate preincubated for 10 mins followed by substrate addition measured for 2 hrs by FRET assay relative to control; outline: as §1
[4] = molecular target: Signal peptidase I (Escherichia coli K-12) (UniProt P00803); experiment: as §2, with “0.002” for “2.5”; outline: as §1
[5] = molecular target: Signal peptidase I (Escherichia coli K-12) (UniProt P00803); experiment: as §2, with “0.005” for “2.5”; outline: as §1
[6] = molecular target: Signal peptidase I (Escherichia coli K-12) (UniProt P00803); experiment: as §2, with “1.25” for “2.5”; outline: as §1
[7] = molecular target: Signal peptidase I (Escherichia coli K-12) (UniProt P00803); experiment: as §2, with “0.625” for “2.5”; outline: as §1
[8] = molecular target: Signal peptidase I (Escherichia coli K-12) (UniProt P00803); experiment: as §2, with “0.313” for “2.5”; outline: as §1
[9] = molecular target: Signal peptidase I (Escherichia coli K-12) (UniProt P00803); experiment: as §2, with “0.156” for “2.5”; outline: as §1
[10] = molecular target: Signal peptidase I (Escherichia coli K-12) (UniProt P00803); experiment: as §2, with “0.078” for “2.5”; outline: as §1
[11] = molecular target: Signal peptidase I (Escherichia coli K-12) (UniProt P00803); experiment: as §2, with “0.039” for “2.5”; outline: as §1
[12] = molecular target: Signal peptidase I (Escherichia coli K-12) (UniProt P00803); experiment: as §2, with “0.02” for “2.5”; outline: as §1
[13] = molecular target: Signal peptidase I (Escherichia coli K-12) (UniProt P00803); experiment: as §2, with “0.01” for “2.5”; outline: as §1
[14] = molecular target: Signal peptidase I (Escherichia coli K-12) (UniProt P00803); experiment: as §2, with “0.001” for “2.5”; outline: as §1
[15] = molecular target: Signal peptidase I (Escherichia coli K-12) (UniProt P00803); experiment: as §2, with “0.0005” for “2.5”; outline: as §1
Escherichia coli [16] = experiment: Antibacterial activity against wild type Escherichia coli ATCC 25922 after 16 to 20 hrs by broth microdilution assay; assay type: functional
Outline: (§3)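 MIC by broth microdilution in cation-adjusted Mueller-Hinton II medium, following EUCAST and CLSI guidelines; panel of Gram-negative strains plus S. aureus ATCC 29213.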

Escherichia coli [17] = experiment: Antibacterial activity against Escherichia coli CH3130 harboring tolC deletion mutant after 16 to 20 hrs by broth microdilution assay; assay type: functional
Outline: (§4)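 Broth microdilution MIC in cation-adjusted Mueller-Hinton II medium, following EUCAST and CLSI guidelines; tested on a panel of Gram-negative strains plus S. aureus ATCC 29213 (wild-type).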

Escherichia coli [18] = experiment: Antibacterial activity against Escherichia coli D22 harboring lpxC mutant after 16 to 20 hrs by broth microdilution assay; assay type: functional; outline: as §4
Pseudomonas aeruginosa [19] = experiment: Antibacterial activity against wild type Pseudomonas aeruginosa PAO1 after 16 to 20 hrs by broth microdilution assay; assay type: functional; outline: as §3
Pseudomonas aeruginosa [20] = experiment: Antibacterial activity against wild type Pseudomonas aeruginosa PAO750 harboring efflux defective mutant after 16 to 20 hrs by broth microdilution assay; assay type: functional; outline: as §4
Klebsiella pneumoniae = experiment: Antibacterial activity against wild type Klebsiella pneumoniae […] after 16 to 20 hrs by broth microdilution assay; assay type: functional; outline: as §3
Staphylococcus aureus = experiment: Antibacterial activity against wild type Staphylococcus aureus ATCC 29213 after 16 to 20 hrs by broth microdilution assay; assay type: functional; outline: as §3
Acinetobacter baumannii = experiment: Antibacterial activity against wild type Acinetobacter baumannii ATCC 19606 after 16 to 20 hrs by broth microdilution assay; assay type: functional; outline: as §3
[21] = Cytotoxicity against human HepG2 cells assessed as reduction in cell viability after 72 hrs by fluorescein diacetate dye based fluorometric microculture assay; assay type: toxicity
Outline: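 FMCA on HepG2 cells read at 72 h. Survival index (%) is fluorescence in test wells as percent of control cultures, with blank values subtracted. IC50 was obtained by non-linear regression of log concentration-effect curves.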

[22] = Hemolytic activity against human RBC at 100 uM after 45 mins by spectrophotometric method relative to control; assay type: ADME, cell-based, Erythrocyte; settings: red blood cells (RBC), read-out: Activity
Outline: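 Hemolysis was tested using red blood cells from heparinized human blood.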

inhibition [1]: 35.8%
SMILES: CNC(=O)[C@@H]1CCCN1C(=O)[C@H](C)NC(=O)[C@H](CC(N)=O)NC(=O)[C@H](C)NC(=O)[C@@H](NC(=O)[C@@H]1CCCN1C(C)=O)[C@H](C)O

inhibition [1]: 26.6%
SMILES: CC(=O)N[C@@H](C)C(=O)N[C@@H](CC(N)=O)C(=O)N[C@@H](C)C(=O)C(=O)NCc1cccc2ccccc12

inhibition [1]: 26%
SMILES: CC(=O)N1CCC[C@H]1C(=O)N[C@H](C(=O)N[C@@H](C)C(=O)N[C@@H](CC(N)=O)C(=O)N[C@@H](C)B1O[C@@H]2C[C@@H]3C[C@@H](C3(C)C)[C@]2(C)O1)C(C)O (single isomer, unassigned)

inhibition [1]: 22.5%
SMILES: CC(=O)N1CCC[C@H]1C(=O)N[C@H](C(=O)N[C@@H](C)C(=O)N[C@@H](CC(N)=O)C(=O)N[C@@H](C)C(=O)C(=O)NC(C)(C)C)[C@H](C)O

More lines, now with the values behind:

SMILES: CCCCCCCCCC(=O)N1CCC[C@H]1C(=O)N[C@H](C(=O)N[C@@H](C)C(=O)N[C@@H](CC(N)=O)C(=O)N[C@@H](C)C(=O)C(=O)NC(C)(C)C)[C@H](C)O
inhibition [1]: 31.5%

SMILES: CC(=O)N[C@@H](C)B1O[C@@H]2C[C@@H]3C[C@@H](C3(C)C)[C@]2(C)O1
inhibition [1]: 18%

SMILES: CCCCCCCCCC(=O)N1CCC[C@H]1C(=O)N[C@H](C(=O)N[C@@H](C)C(=O)N[C@@H](CC(N)=O)C(=O)N[C@@H](C)C(=O)C(=O)NCc1cccc2ccccc12)[C@H](C)O
inhibition [1]: 14.4%

SMILES: CCCCCCc1ccc(-c2ccc(C(=O)N3CCC[C@H]3C(=O)N[C@H](C(=O)N[C@@H](C)C(=O)N[C@@H](CC(N)=O)C(=O)N[C@@H](C)B3O[C@@H]4C[C@@H]5C[C@@H](C5(C)C)[C@]4(C)O3)[C@H](C)O)cc2)cc1
pIC50 (Signal peptidase I): 7.92 | Activity [2]: 7.64% | Activity [3]: 11.2% | inhibition [1]: > 50% | Activity [4]: 92.8% | Activity [5]: 82.2% | Activity [6]: 11.4% | Activity [7]: 16% | Activity [8]: 17.4% | Activity [9]: 16.9% | Activity [10]: 11.5% | Activity [11]: 16.8% | Activity [12]: 51.2% | Activity [13]: 57% | Activity [14]: 94.4% | Activity [15]: 100% | MIC (Escherichia coli [16]): > 64 µg/mL | MIC (Escherichia coli [17]): 64 µg/mL (≈ 73.5 µM) | MIC (Escherichia coli [18]): 16 µg/mL (≈ 18.4 µM) | MIC (Pseudomonas aeruginosa [19]): > 64 µg/mL | MIC (Pseudomonas aeruginosa [20]): > 64 µg/mL | MIC (Klebsiella pneumoniae): > 64 µg/mL | MIC (Staphylococcus aureus): 4 µg/mL (≈ 4.59 µM) | MIC (Acinetobacter baumannii): > 64 µg/mL | IC50 at 72 h [21]: 4.7 µM | hemolysis at 0.75 h, 100 µM [22]: 1.1%

— ChEMBL document CHEMBL3877308, “Design, synthesis and in vitro biological evaluation of oligopeptides targeting E. coli type I signal peptidase (LepB)” (Bioorg Med Chem, 2017)
